The test system of data set [1] is PC-3. The data set can be described thus: Cell cycle arrest in human PC-3 cells assessed as reduction in cell accumulation at S phase in presence of antioxidant N-acetyl-L-cysteine at 0.05 uM measured after 3 hrs by propidium iodide staining based flow cytometry. It is filed as functional. The essentials: (§1)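 PC3 cells seeded 1×10^5 per well in 6-well plates, exposed 3 h, with or without 1 mM N-acetyl-L-cysteine pretreatment; vehicle 0.1% DMSO. Harvested with trypsin-EDTA, fixed in 75% ethanol in PBS at 4 °C for 30 min, stained 1 h with RNase (1.5 mg mL^-1) and propidium iodide (90 μg mL^-1); DNA content by flow cytometry. Phase fractions compared with control by ANOVA/Tukey.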

Data set [2] relates to PC-3. The data set can be described thus: Induction of morphological changes in human PC-3 cells assessed as reduction in cell density at 0.05 uM measured after 24 hrs in presence of antioxidant N-acetyl-L-cysteine by phase contrast microscopy. The class given is functional, cell-based. In short, it runs like this:
(§2)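 PC3 cells were seeded at 1×10^5 per well in 6-well plates and treated after 24 h, with or without 1 mM N-acetyl-L-cysteine. The same observation field was imaged by phase contrast microscopy at 1, 2, 3, 4 and 24 h. DMSO vehicle served as control.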

Data set [3] concerns PC-3. The data set can be described thus: Cell cycle arrest in human PC-3 cells assessed as increase in cell accumulation at G2/M phase in presence of antioxidant N-acetyl-L-cysteine at 0.05 uM measured after 3 hrs by propidium iodide staining based flow cytometry. It is filed as functional. The essentials:
as §1
On the technique in general: Flow cytometry measures light scatter and fluorescence of single cells or particles in a stream.

In data set [4] the test system is PC-3. Briefly: Cell cycle arrest in human PC-3 cells assessed as reduction in cell accumulation at G0/G1 phase in presence of antioxidant N-acetyl-L-cysteine at 0.05 uM measured after 3 hrs by propidium iodide staining based flow cytometry. It is filed as functional. The essentials:
as §1

In data set [5] the test system is PC-3. Briefly: Cytotoxicity against human PC-3 cells assessed as reduction in cell viability measured after 48 hrs by CCK-8 assay. It is filed as functional, cell-based. The following applies: PC-3, 48 h. In short, it runs like this:
(§3)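 CCK-8 viability: cells grown in RPMI-1640 with 10% FBS, 1×10^4 per well, attached 24 h, then medium replaced with fresh medium containing a range of compound concentrations for 48 h at 37 °C, 5% CO2. CCK-8 added 3 h, absorbance 450 nm; vehicle control set as 100%. IC50 by nonlinear regression, mean ± SD, at least two experiments in triplicate.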
A general note: Formazan colour is commonly taken as a measure of viable cells.

Data set [6] is described as follows: Selectivity index, ratio of IC50 for cytotoxicity against human MCF-10A cells to IC50 for cytotoxicity against human MCF7 cells. It is filed as toxicity, cell-based. The following applies: MCF-10A cells versus MCF7 cells, read-out: Ratio IC50. The essentials: (§4)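 CCK-8 was added for 3 h and A450 read, with vehicle set as 100% viability. IC50 was fitted by nonlinear regression from ≥2 experiments in triplicate. SI = normal-cell IC50 divided by the matched cancer-cell IC50.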

For data set [7], the system named is PC-3. Briefly: Cell cycle arrest in human PC-3 cells assessed as reduction in cell accumulation at S phase at 0.05 uM measured after 3 hrs by propidium iodide staining based flow cytometry. The class given is functional. In short, it runs like this:
as §1

The subject of data set [8] is PC-3. Briefly: Cytotoxicity against human PC-3 cells assessed as cell growth inhibition at 0.05 uM measured after 48 hrs in presence of 0.5 to 50 uM NO scavenger carboxy-PTIO by CCK-8 assay. It is filed as functional, cell-based. In short, it runs like this: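 PC3 at 1×10^4 cells per well attached 24 h, pretreated 1 h with carboxy-PTIO (0, 0.50, 3.13, 6.25, 12.50, 25, 50 μM), then compound added for 48 h; washed three times with PBS, growth read by CCK-8 as percent inhibition versus control cells; two experiments in triplicate.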

A short description of data set [9]: Cytotoxicity against human MCF-10A cells assessed as reduction in cell viability measured after 48 hrs by CCK-8 assay. The class given is toxicity, cell-based. In short, it runs like this:
as §3

Data set [10] is described as follows: Selectivity index, ratio of IC50 for cytotoxicity against human PNT2 cells to IC50 for cytotoxicity against human PC-3 cells. The following applies: PNT2 cells versus PC-3 cells, read-out: Ratio IC50. It is filed as toxicity, cell-based. The essentials:
as §4

Data set [11] has as its system PC-3. Briefly: Induction of nitric oxide production in human PC-3 cells assessed as nitrite level at 100 uM measured after 12 to 48 hrs by Griess assay. The class given is functional. The following applies: time 12-48 hrs. The essentials: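 PC3 cells were seeded at 1×10^4 per well and grown 24 h, then moved to serum-free RPMI with 100 μM compound for 12, 24 or 48 h at 37 °C. Supernatant was mixed with 1% sulfanilamide in 2.5% H3PO4 (10 min, dark), then 0.1% NED (10 min, 37 °C), and A540 was read. Nitrite was calculated from a NaNO2 curve (0–100 μM). Controls were DMSO and SNP 100 μM. Data from ≥3 independent experiments in triplicate, mean ± SD.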
In general terms: The Griess reaction detects nitrite, a stable product of nitric oxide.

A short description of data set [12]: Cytotoxicity against human PNT2 cells assessed as reduction in cell viability measured after 48 hrs by CCK-8 assay. The class given is toxicity, cell-based. In short, it runs like this: as §3
Data set [13] deals with PC-3. Briefly: Cell cycle arrest in human PC-3 cells assessed as increase in cell accumulation at G2/M phase at 0.05 uM measured after 3 hrs by propidium iodide staining based flow cytometry. It is filed as functional. In short, it runs like this:
as §1

Another data set concerns OVCAR-3. The data set can be described thus: Cytotoxicity against human OVCAR-3 cells assessed as reduction in cell viability measured after 48 hrs by CCK-8 assay. The class given is functional, cell-based. The following applies: OVCAR-3, 48 h. The essentials:
as §3

The subject of the next data set is MCF7. The data set can be described thus: Cytotoxicity against human MCF7 cells assessed as reduction in cell viability measured after 48 hrs by CCK-8 assay. It is filed as functional, cell-based. The following applies: MCF7, 48 h. The essentials: as §3
Data set [14] concerns PC-3. The data set can be described thus: Induction of morphological changes in human PC-3 cells assessed as cell rounding at 0.24 uM measured after 24 hrs by phase contrast microscopy. The class given is functional, cell-based. In short, it runs like this: as §2
The test system of data set [15] is PC-3. The data set can be described thus: Induction of morphological changes in human PC-3 cells assessed as loss of adhesion at 0.24 uM measured after 24 hrs in presence of antioxidant N-acetyl-L-cysteine by phase contrast microscopy. The class given is functional, cell-based. The essentials:
as §2

For data set [16], the system named is PC-3. The data set can be described thus: Induction of apoptosis in human PC-3 cells assessed as viable cells at 0.24 uM measured after 6 hrs by Alexa Fluor 488-annexin V/propidium iodide staining based flow cytometry (reference value: 89.37%). It is filed as functional. The following applies: read-out: Activity.
Data set [17] has as its system PC-3. Briefly: Cell cycle arrest in human PC-3 cells assessed as down regulation of c-Myc gene expression at 0.24 uM measured after 3 hrs by qPCR analysis. The class given is functional, cell-based. The essentials: (§5)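 Seeded 1×10^5 cells per well in 6-well plates; PC3 treated 3 h. Total RNA extracted, qPCR; each target normalized to reference gene (β-actin) by efficiency-corrected ΔΔCt (Pfaffl) against a control calibrator sample, efficiencies from amplification profiles. Mean ± SEM of four independent experiments.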

Data set [18] deals with PC-3. Briefly: Induction of apoptosis in human PC-3 cells assessed as effect on BAX gene expression at 0.24 uM measured after 3 hrs by qPCR analysis. It is filed as functional, cell-based. The essentials:
as §5

Data set [19] relates to PC-3. The data set can be described thus: Induction of ROS generation in human PC-3 cells at 0.24 uM measured after 30 mins by CellROX reagent based flow cytometry. It is filed as functional, cell-based. In short, it runs like this: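 PC3 seeded 1×10^5 per well in 6-well plates, after 24 h treated together with CellROX green (5 μM final) for 30 min at 37 °C; 0.1% DMSO negative control, 1 mM H2O2 positive control. Cells collected and CellROX-positive fraction measured by flow cytometry.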

Data set [20] has as its system PC-3. The data set can be described thus: Cytotoxicity against human PC-3 cells assessed as reduction in cell viability at 0.24 uM measured after 24 hrs by SRB assay. The class given is functional, cell-based. The essentials: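 SRB assay: PC3 seeded 1×10^4 per well, after 24 h exposed 24 h at 37 °C, 5% CO2 with or without 1 mM N-acetyl-L-cysteine; vehicle 0.1% DMSO. Fixed with 15% TCA at 4 °C for 1 h, dried, stained 0.4% sulforhodamine B, dye solubilized in 10 mM Tris, absorbance 540 nm; ANOVA/Tukey.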

The source of these data is ChEMBL document CHEMBL6134784, “Furoxan-piplartine hybrids as effective NO donors and ROS inducers in PC3 cancer cells: design, synthesis, and biological evaluation” (RSC Med Chem, 2024).

Calls of active or inactive are those of the source. No cut-off for these calls is given here.

`COc1cc(/C=C/C(=O)N2CCC=CC2=O)cc(OC)c1OCCCCCCCCCCCCOc1no[n+]([O-])c1S(=O)(=O)c1ccccc1`: the result in the data set on PC-3 [1], with PC-3 [3], in the data set on PC-3 [4], with PC-3 [7] and with PC-3 [13] was Active. In addition, the result in the data set on PC-3 [2] was inactive. Moreover, the IC50 – broadly, the midpoint of a concentration-inhibition curve – in the data set with PC-3 [5] is 0.05 µM; with OVCAR-3, 0.12 µM; in the data set with MCF7, 7.9 µM. In addition, the selectivity ratio in data set [6] was determined as 15.7; in [10], 285. Further, in the data set with PC-3 [8], the “growth inhibition (GI)” value was “inactive”. Further, the IC50 at 48 h came out at 123 µM in data set [9] and 14.1 µM in data set [12]. Moreover, the Activity in the data set with PC-3 [11] is 23.5 µM.
As to `COc1cc(/C=C/C(=O)N2CCC=CC2=O)cc(OC)c1OCCCOc1no[n+]([O-])c1S(=O)(=O)c1ccccc1`, the result in the data set with PC-3 [14], in the data set on PC-3 [17], in the data set on PC-3 [19] and in the data set with PC-3 [20] was Active. Moreover, the outcome in the data set on PC-3 [15] and in the data set with PC-3 [18] was inactive. In addition, the viability at 0.24 µM in the data set with PC-3 [16] was found to be 48.6%. Moreover, the IC50 in the data set on PC-3 [5] stood at 0.24 µM; in the data set with OVCAR-3, 0.4 µM; in the data set on MCF7, 1.2 µM. The selectivity ratio is 3 in data set [6] and 75.5 in [10]. The IC50 at 48 h in [9] was 3.5 µM; in [12], 17.8 µM. The Activity in the data set on PC-3 [11] was 23.5 µM.
